Here are results for five molecules from PMC4066402 (Genes & Development, 2014).

By Kd is commonly meant a measure of binding affinity in units of concentration. What is called Ki is the equilibrium dissociation constant of an inhibitor or competing ligand from its target. Low readings indicate a stronger hold on the target, high ones a looser hold on the target.

Test [1] addresses T1, BODIPY-FL-N(Cys)-Spt5-(801–898) (S. pombe) (UniProt O13936).
T1 sequence (O13936 801-898, looked up): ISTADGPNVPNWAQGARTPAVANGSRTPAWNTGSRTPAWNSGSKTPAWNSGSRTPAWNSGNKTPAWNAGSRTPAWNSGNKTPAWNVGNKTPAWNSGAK
Put plainly: fluorescence polarisation. (In fluorescence polarisation assays a small probe gives low polarisation when free and higher when bound to something large.)

For a further test, the target named is T2, Pce1 G276R (Schizosaccharomyces pombe, UniProt P40997, G276R).
T2 sequence (P40997 1-402 G276R): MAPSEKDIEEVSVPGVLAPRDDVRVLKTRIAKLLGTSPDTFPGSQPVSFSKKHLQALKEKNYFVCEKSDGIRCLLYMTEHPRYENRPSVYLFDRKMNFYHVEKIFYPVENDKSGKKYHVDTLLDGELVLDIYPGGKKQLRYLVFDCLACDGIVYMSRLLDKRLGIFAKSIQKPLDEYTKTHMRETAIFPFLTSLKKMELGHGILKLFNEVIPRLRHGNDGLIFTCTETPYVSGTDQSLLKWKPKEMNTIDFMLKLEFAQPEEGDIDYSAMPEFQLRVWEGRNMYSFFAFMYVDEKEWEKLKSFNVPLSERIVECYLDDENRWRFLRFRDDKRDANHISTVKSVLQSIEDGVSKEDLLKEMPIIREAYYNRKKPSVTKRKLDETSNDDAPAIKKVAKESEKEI
Put plainly: Fluorescence polarization binding of Spt5 CTD-. Also noted: species or system S. pombe. The essentials: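 Tag-free Pce1–GMP (His6Smt3 fusion made in E. coli, Ulp1-cleaved, gel-filtered, then guanylylated with 1 mM GTP/5 mM MgCl2 for 30 min on ice) was titrated against BODIPY-FL-N(Cys)-Spt5-(801–898) in 20 mM Tris-HCl, 4 mM DTT. Incubation was 15 min on ice. Read-out was polarization at ex 485/em 538 nm. Kd came from single-site fits, using a receptor-depletion model where half-saturation approached the ligand concentration.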

Test [2] deals with Pce1. The settings on record: His tag affinity chromatography assay; ref Pei and Shuman 2002; cited from earlier work.
In test [3] the target is T3, Pce1 (Schizosaccharomyces pombe, UniProt P40997).
T3 sequence (P40997 1-402): T2 sequence (P40997 1-402 G276R) with R276G
The test is described as follows: Competition between labeled and unlabeled Spt5 CTD-. The test is classed as binding, S. pombe. The settings on record: 1 μM Pce1 preincubated with untagged Spt5 CTD-(801–898) 15 min on ice, then 0.3 μM BODIPY-FL-Spt5 CTD-(801–898); pH 8.0; three independent experiments ± SEM.

Positions count from the first letter of the chain named.

B1: Schizosaccharomyces pombe RNA guanylyltransferase (GTase) Pce1, wild type, as the covalent Pce1–GMP intermediate (enzyme)
chain: SMAPSEKDIEEVSVPGVLAPRDDVRVLKTRIAKLLGTSPDTFPGSQPVSFSKKHLQALKEKNYFVCEKSDGIRCLLYMTEHPRYENRPSVYLFDRKMNFYHVEKIFYPVENDKSGKKYHVDTLLDGELVLDIYPGGKKQLRYLVFDCLACDGIVYMSRLLDKRLGIFAKSIQKPLDEYTKTHMRETAIFPFLTSLKKMELGHGILKLFNEVIPRLRHGNDGLIFTCTETPYVSGTDQSLLKWKPKEMNTIDFMLKLEFAQPEEGDIDYSAMPEFQLGVWEGRNMYSFFAFMYVDEKEWEKLKSFNVPLSERIVECYLDDENRWRFLRFRDDKRDANHISTVKSVLQSIEDGVSKEDLLKEMPIIREAYYNRKKPSVTKRKLDETSNDDAPAIKKVAKESEKEI
modifications: Lys67 covalently guanylylated (lysyl-Nζ-GMP)
The molecule B1 displayed a Kd in test [1] of 1.19 µM.

B2: Pce1-G276R (enzyme)
chain: B1 chain with G277R
modifications: guanylylated in vitro (Pce1–GMP)
In test [1], B2 yielded an equilibrium dissociation constant (Kd) of 28.8 µM.

B3: BODIPY-FL-Spt5 CTD-(801–898): N(Cys)-Spt5-(801–898) labeled with BODIPY-FL at the N terminus via maleimide chemistry (protein, UniProt O13936 801-898, looked up, fragment)
chain: T1 sequence (O13936 801-898, looked up)
modifications: N-terminal Cys, BODIPY-FL label
On to B3, for which the “decrement in binding affinity” value with Pce1 G276R (Pce1-G276R vs wild-type Pce1) came out at 24 fold. In the test with Pce1 G276R (Pce1 G276R, 300 nM labeled ligand, pH 8.0, 50 mM NaCl, read at 23°C, triplicate), the Kd was 28.8 ± 4.3 µM.

B4: Spt5 CTD composed of 10 nonamer repeats: Spt5 CTD composed of 10 nonamer repeats (protein, UniProt O13936 801-898, looked up, fragment)
chain: T1 sequence (O13936 801-898, looked up)
B4: the “Pce1 binding to Spt5 CTD, dependence on number of nonamer repeats” value with Pce1 [2] was “bound well”.

B5: Spt5-(801–898): purified recombinant Spt5-(801–898), composed of 10 nonamer repeats (protein, UniProt O13936 801-898, looked up, fragment)
chain: T1 sequence (O13936 801-898, looked up)
In the test with Pce1 [3], B5 returned an inhibition constant Ki of 0.61 ± 0.2 µM.
